# Sampled rows, rich in hits. Any-hit rate of the full collection: about 2.9%.
# C2C12 statin – suppression of simvastatin myotoxicity; C2C12 myotubes + simvastatin, ATP luminescence, 48 h; scaled: DMSO 0, geranylgeraniol control 100; rescue of ATP level, % at 7.49 µM; hit rate 0.78% among 330,000; AID 602340;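 active means mean ATP rescue above about 67%, or every replicate alone reaching that limit, limit read from the data, passing the limit was not always enough; inconclusive means no clear call, values can overlap the other calls; inactive means mean under the limit and some replicate under it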;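 further: myotubes were challenged with 10 µM simvastatin during compound exposure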
# PGC1a acetyl inh – lowers PGC1a acetylation signal in U2OS cells | AlphaScreen anti-acetyl-lysine; with virally co-expressed GCN5 acetyltransferase | inhibition, % at 15.6 µM | hit rate 0.17% among 350,000 | AID 651687;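 active means every replicate shows inhibition of at least 40%; inconclusive means mean inhibition at least 40% but some replicate below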;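 further: 0% = neutral control wells and 100% = positive control wells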
# S100A4 inh HTS – blocks human S100A4 binding to myosin IIA peptide; P26447; S100A4/TAMRA-MyoIIA peptide fluorescence polarization; inhibition, % at 10.7 µM; hit rate 0.14% among 360,000;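 active means mean inhibition of at least 70% across replicates, with every replicate also reaching that level; inconclusive means mean inhibition reaches 70% but some replicates fall short; inactive means mean inhibition below 70%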
# Target sequence (P26447 whole entry, looked up): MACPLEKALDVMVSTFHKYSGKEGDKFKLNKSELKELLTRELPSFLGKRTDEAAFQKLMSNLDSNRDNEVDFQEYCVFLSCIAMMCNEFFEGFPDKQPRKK
#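 Material: human S100A4 monomer with TAMRA-labelled myosin IIA peptide; buffer or medium: HEPES pH 7.2 with CaCl2, KCl, NaCl, DTT, Triton; compound dosing: one concentration per compound; schedule: 5 min incubation before reading; benchmarks: neutral control DMSO, positive control TFP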
# DENV2 CPE – DENV2-induced cell death inhibition; DENV2-infected cells, cytopathic effect rescue, plate reader; CPE inhibition, % at 9.99 µM; hit rate 1.7% among 350,000; in the data active means CPE inhibition above about 20%, passing the limit was not always enough; inconclusive means no clear call, values can overlap the other calls; tested in BHK-21 cells;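 further: 0% = median of neutral control wells and 100% = median of positive control wells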
# SIRT5 inh – sirtuin-5 (human) deacylase inhibition | inhibition, % at 15 µM | Purified SirT5, succinyl-peptide AMC, trypsin-coupled fluorescence | hit rate 1.1% among 330,000; in the data active means inhibition above about 15%; inconclusive means no clear call, values can overlap the other calls
# Target sequence (Q9NXA8 whole entry, looked up): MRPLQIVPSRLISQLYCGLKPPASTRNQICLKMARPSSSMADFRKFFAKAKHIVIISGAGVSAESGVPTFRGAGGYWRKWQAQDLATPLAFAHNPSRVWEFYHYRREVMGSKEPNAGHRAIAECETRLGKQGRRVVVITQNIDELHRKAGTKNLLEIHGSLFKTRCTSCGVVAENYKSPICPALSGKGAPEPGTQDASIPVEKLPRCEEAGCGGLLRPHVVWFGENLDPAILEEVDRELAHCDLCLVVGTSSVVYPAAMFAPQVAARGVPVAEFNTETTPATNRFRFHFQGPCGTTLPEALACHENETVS
# Numbers without * were called inactive; ? = inconclusive; · = no result shown; ! = not confirmed by another sample.
SMILES,C2C12 statin,PGC1a acetyl inh,S100A4 inh HTS,DENV2 CPE,SIRT5 inh
COc1cc2c(cc1OC)C(c1cccc(Br)c1)NC(=O)C2 (centres undefined),14,-10,2,0,-1
O=C(Nc1cccc(S(=O)(=O)NC2=NCCC2)c1)c1ccccc1F,-1,-1,-4,1,-2
CN1C(=O)c2cc(NC(=O)c3ccc(C#N)cc3)ccc2OC[C@H]2O[C@@H](CC(=O)NC3Cc4ccccc4C3)CC[C@@H]21,52,-2,-2,75*,5
COCC#Cc1cnc2c(c1)C(=O)N([C@H](C)CO)C[C@@H](C)[C@@H](CN(C)S(C)(=O)=O)O2,-6,4,19,·,-5
Cc1ccc(OCC(=O)Nc2nnc(S(=O)(=O)N3CCCCCC3)s2)cc1C,-3,0,-6,-6,0
C[C@H]1CN([C@@H](C)CO)C(=O)c2cc(-c3ccccc3)cnc2O[C@H]1CN(C)C(=O)c1ccccc1F,7,10,-56,-3,0
CCCCCc1c(-c2ccc(Cl)cc2)ncn1CCc1ccccc1OC,·,·,-7,21*,·
NC(=O)c1ccc(NC(=O)CCCc2nc(-c3ccccc3Cl)no2)cc1,-4,·,6,·,18*
CC(=O)N1CC2(C1)[C@H](c1ccc(-c3ccc(C#N)cc3)cc1)[C@H](CO)N2C(C)=O,·,6,-3,-6,1
C[C@@H]1CN([C@@H](C)CO)C(=O)c2cccc(NC(=O)c3ccc(-c4nccs4)cc3)c2O[C@@H]1CN(C)Cc1ccc(C(=O)O)cc1,·,13,-1,-2,1
O=C(C[C@@H]1CC[C@H](NS(=O)(=O)c2ccc(F)cc2)[C@H](CO)O1)N1CCN(c2ccccc2)CC1,9,1,-5,0,20*
C[C@@H]1CN([C@@H](C)CO)C(=O)c2cc(-c3ccccc3F)cnc2O[C@@H]1CN(C)C(=O)CN(C)C,2,-4,-1,8,0
O=C(C[C@H]1CC[C@@H]2[C@H](COC[C@H](O)CN2Cc2ccccc2F)O1)N[C@@H]1CCN(Cc2ccccc2)C1,-14,2,-2,?,0
Cc1cccc(-c2ccc([C@H]3[C@@H](CO)N4CCCCN(C(=O)c5ccc6c(c5)OCO6)C[C@@H]34)cc2)c1,69*,-9,-7,-19,1
Cn1nc(C(F)(F)F)c(-c2ccc(Br)cc2)c1NC(=O)CSCC(=O)O,·,·,-3,58*,-2
O=C(Nc1ccccc1Cl)c1cc(S(=O)(=O)N2CCCCC2)ccc1N1CCOCC1,8,0,·,·,·
COc1cc(NC(=O)Cc2ccccc2)c(C(=O)O)cc1OC,·,·,-9,3,5
O=C(C[C@@H]1C[C@H]2c3cc(NS(=O)(=O)c4ccc(F)cc4)ccc3O[C@H]2[C@H](CO)O1)NCc1ccc(-c2ccccc2)cc1,-59,-27,-1,-2,20*
COc1ccc2c3c([nH]c2c1)[C@@H](CO)N(Cc1ccccc1F)CC31CCN(C(=O)C2CC2)CC1,·,3,6,4,-3
Cc1ccc(/C=N/NC(=O)CNC(=O)COc2ccccc2)cc1,·,·,-1,-8,0
O=C(COc1ccccc1)N/N=C/c1ccc2c(c1)OCO2,-1,-2,-3,4,21*
COCC(=O)N(C)C[C@@H]1Oc2cc(C#CCN(C)C)ccc2S(=O)(=O)N([C@H](C)CO)C[C@@H]1C,11,1,11,-15,-4
Cc1ccc(S(=O)(=O)N(C)C[C@@H]2OCCCC[C@H](C)Oc3ccc(NC(=O)NC(C)C)cc3C(=O)N([C@@H](C)CO)C[C@H]2C)cc1,·,-6,-10,-6,0
C[C@H]1c2cccc(O)c2C(O)=C2C(=O)[C@]3(O)C(O)=C(C(N)=O)C(=O)[C@@H](N(C)C)[C@@H]3[C@@H](O)[C@@H]21,6,6,·,·,·
O=C1NC[C@@H](CCCCN2C[C@H](Cc3ccc(O)cc3)N(CC3CCCCC3)C(=O)C2=O)N(CCC2CCCCC2)C1=O,·,·,-3,59*,1
SMILES,C2C12 statin,PGC1a acetyl inh,S100A4 inh HTS,DENV2 CPE,SIRT5 inh
CCCC(=O)OC[C@H]1CN(C2CCCC2)S(=O)(=O)c2c(F)cccc2O1,·,·,-8,49*,6
C[C@@H]1CN([C@@H](C)CO)S(=O)(=O)c2ccc(C#Cc3ccccc3)cc2O[C@H]1CN(C)C(=O)C1CC1,-13,-5,-1,-8,20*
Cc1noc(C)c1NC(=O)Nc1cccc2c1O[C@@H](CN(C)C(=O)Nc1cccc3ccccc13)[C@H](C)CN([C@H](C)CO)C2=O,27,-4,27,0,5
COc1ccc2c3c(n(C)c2c1)[C@@H](CO)N(C(=O)CC1CC1)CC31CCN(C(=O)C2CC2)CC1,·,·,6,-11,-2
COc1ccccc1CN(C)C[C@@H]1OCc2ccccc2-c2c(n(C)c3ccccc23)C(=O)N([C@@H](C)CO)C[C@H]1C,·,-5,-4,-3,·
COc1ccc(NC(=O)N[C@H]2CC[C@@H](CCNC(=O)CCN3CCCCC3)O[C@@H]2CO)cc1,0,5,1,-1,-3
O=C(COc1ccccc1)NCC(=O)N/N=C/C=C/c1ccccc1,·,·,2,-2,20*
C[C@@H]1CN([C@H](C)CO)C(=O)c2ccccc2-c2ccccc2CO[C@H]1CN(C)C(=O)c1cc(Cl)cc(Cl)c1,·,-3,1,29*,5
O=C(Nc1ccccc1C(=O)NCc1cccnc1)c1ccccc1Cl,3,·,6,64*,-1
N#Cc1cccc(-c2ccc3c(c2)[C@H]2[C@H](CCN2Cc2ccncc2)[C@H](CO)N3)c1,10,-6,5,50*,1
CN1c2ccc(-c3cccc(F)c3)cc2[C@H]2[C@H](CCN2C(=O)c2ccccc2F)[C@H]1CO,19,20,89*,69*,6
C[C@@H]1CN([C@H](C)CO)S(=O)(=O)c2ccc(-c3ccncc3)cc2O[C@@H]1CN(C)CC1CC1,7,1,5,6,0

# Source: PubChem BioAssay (Broad Institute)
